Screening data deposited in PubChem BioAssay by The Scripps Research Institute Molecular Screening Center.
A selection: hits, their analogues and other compounds. The true share with any hit is near 3.1%.
GalR3 antag: antagonists of human GalR3. HEK293 GalR3-CNG cAMP membrane potential fluorescence; galR3 body fused to GalR1 C-terminus. 360,000 tested, 0.44% active. inhibition, % at 3 µM. O60755;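 active = inhibition above the screen-wide average plus 3 SD, cut at about 13% in these data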;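 note: forskolin and galanin both at EC90 stimulate the cells; cAMP rise reported by CNG channel membrane potential dye signal; 0% = forskolin plus galanin with DMSO and 100% = forskolin alone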
GPR7 antag: human neuropeptides B/W receptor 1 antagonism | inhibition, % at 4.4 µM | P48145 | GPR7-expressing cells, fluorescence antagonist assay | AID 1861 | 290,000 tested, 1.1% active; in the data active = inhibition above about 16%, passing the limit was not always enough;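 note: cells stimulated with the agonist NPW; 0% = agonist with vehicle and 100% = vehicle without agonist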
OX1R antag-1: OX1R (human) antagonism; OX1R-expressing cells, FRET antagonist read-out; inhibition, % at 6.6 µM; 330,000 tested, 1.8% active; in the data active = inhibition mostly above about 38%, no sharp cut-off; inactive = mostly below about 40%;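 note: 0% = agonist challenge alone and 100% = reference antagonist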
Target sequence (O43613 whole entry, looked up): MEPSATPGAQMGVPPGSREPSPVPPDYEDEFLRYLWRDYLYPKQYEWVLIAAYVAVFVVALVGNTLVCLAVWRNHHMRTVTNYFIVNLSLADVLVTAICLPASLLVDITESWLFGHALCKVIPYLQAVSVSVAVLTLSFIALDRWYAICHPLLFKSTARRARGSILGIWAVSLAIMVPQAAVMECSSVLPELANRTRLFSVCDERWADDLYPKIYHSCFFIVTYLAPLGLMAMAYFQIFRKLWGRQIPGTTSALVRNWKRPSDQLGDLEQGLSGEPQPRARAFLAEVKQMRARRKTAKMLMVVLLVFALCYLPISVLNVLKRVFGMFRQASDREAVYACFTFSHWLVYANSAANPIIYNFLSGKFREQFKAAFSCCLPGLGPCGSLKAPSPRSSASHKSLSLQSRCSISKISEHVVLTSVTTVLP
CHO parental Ca: signal in parental CHO cells, OX1R antagonist counter-screen. 330,000 tested, 0.63% active. parental CHO-K1, ATP-induced calcium, Fluo-8 fluorescence. AID 463079. inhibition, % at 5.6 µM;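 active = inhibition above that plate's mean sample inhibition plus 3 SD, cut at about 26% in these data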;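 note: 0% = ATP-challenged DMSO wells and 100% = DMSO wells without ATP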
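Test system: parental CHO cells; detection: calcium-sensitive Fluo-8 fluorescence; evaluation: percent inhibition of calcium signal; also added: ATP as calcium-mobilizing challenge; repeats: one well per compound; control set: ATP-challenged DMSO wells low, unchallenged DMSO wells high; compound: single nominal dose of 5.6 µM per compound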
OX1R antag-2: blocks the human orexin 1 receptor. AID 434989. O43613. inhibition, % at 5 µM. 330,000 tested, 0.43% active. CHO/OX1R cells, Fluo-8 calcium fluorescence, orexin A;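 active = inhibition above its plate's threshold, mean inhibition of all tested compounds on the plate plus 3 SD, cut at about 37% in these data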;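 note: 0% = orexin A challenge wells and 100% = SB-334867-A antagonist wells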
GalR3 antag conf: confirmation of human galanin receptor 3 antagonists; shares compounds with GalR3 antag; HEK293 GalR3 CNG cAMP biosensor, membrane potential fluorescence; galR3 fused to GalR1 carboxy tail; challenged with forskolin and galanin at EC90; inhibition, % at 3 µM; 1,600 tested, 59% active; AID 652245;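 active = inhibition above the primary screen's cutoff, the mean inhibition of all screened compounds plus 3 SD, cut at about 13% in these data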;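 note: 0% = forskolin plus galanin and 100% = forskolin alone with DMSO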
HEK-CNG parental: acts as nonspecific agonist in parental HEK-CNG cells. activation, % at 3 µM. shares compounds with GalR3 antag. 1,600 tested, 10% active. HEK293-CNG parental cells, cAMP membrane potential fluorescence; normalised: DMSO wells 0%, forskolin wells 100%; in the data active = activation above about 1.3%
* marks the source's active call; other numbers are inactive results; x = no result given.

SMILES | GalR3 antag | GPR7 antag | OX1R antag-1 | CHO parental Ca | OX1R antag-2 | GalR3 antag conf | HEK-CNG parental
CCOC(=O)c1cc[n+](CC(=O)c2ccc(F)cc2)cc1 | 15* | 0 | 13 | -13 | -15 | 3 | 0
CCN(CC)S(=O)(=O)c1ccc(/C=C/C(=O)Nc2ccc(Br)cc2F)cc1 | 59* | 0 | 12 | 9 | -2 | 99* | 0
CC(=O)NC1CCCc2c1cnn2-c1ccc(C(C)(C)C)cc1 (configuration not stated) | -5 | -8 | 8 | 3 | -3 | x | x
O=C(N[C@@H](Cc1cccnc1)C(=O)N1CCC[C@H]1C(=O)NCCc1ccccc1Cl)c1ccc(Cl)cc1Cl | -5 | x | x | x | x | x | x
COc1ccc(N2CCN(Cc3nc4c(c(=O)[nH]c(=O)n4C)n3CC(C)=O)CC2)cc1 | 13* | -10 | 14 | -10 | -11 | 1 | 0
O=C(CC[C@H]1O[C@@H](n2ccc(=O)[nH]c2=O)[C@H](O)[C@@H]1O)N[C@H](Cc1ccccc1)C(=O)NCc1ccc2c(c1)OCO2 | -5 | x | x | x | x | x | x
COc1cc(CCC(=O)OCC(=O)Nc2sccc2C(N)=O)cc(OC)c1OC | 93* | x | x | x | x | 102* | -1
Cc1ccc(-c2nn3c(C)nnc3c3ccccc23)cc1S(=O)(=O)NC(C)c1ccccc1 (configuration not stated) | 15* | -12 | 13 | -21 | -25 | 23* | 1
C[N+](C)(C)C/C=C1/COCO1 | 20* | 3 | -6 | -10 | -4 | 13* | 0
Cc1nc2nc(C)c(NS(=O)(=O)c3ccc(Cl)s3)c(=O)n2[nH]1 | -7 | 18 | 1 | 0 | -1 | x | x
CC(=O)c1c(C)[nH]c(C(=O)OCC(=O)c2ccc(Br)cc2)c1C | -7 | x | x | x | x | x | x
O=C(COC(=O)C(O)C(O)C(=O)OCC(=O)c1ccc(C(F)(F)F)cc1)c1ccc(C(F)(F)F)cc1 (configuration not stated) | 13* | 4 | 12 | 1 | -13 | 10 | 0
COc1ccc(NC(=O)COc2ccc(N(C)S(=O)(=O)c3ccc(Cl)cc3)cc2)cc1OC | 91* | x | 45* | 90* | 51* | 85* | 0
CSC1=NSC2=NC(=O)/C(=C\c3cccs3)C(=N)N12 | 7 | -2 | 21 | -6 | -9 | x | x
COc1ccc(OCC(=O)Nn2c(-c3ccc(C)cc3)nc3ccccc3c2=O)cc1 | -3 | -7 | 19 | -17 | -13 | x | x
CC(=O)c1cccc(NC(=O)c2ccc(C)c(S(=O)(=O)N3CCOCC3)c2)c1 | -4 | -3 | 27 | -15 | -12 | x | x
CC(C)(C)OC(=O)N1O[C@H]2C=C[C@@H]1C2 | 2 | x | x | x | x | x | x
N#CC(C#N)=C(Nc1ccc(F)cc1)SCc1cccc(F)c1 | 91* | 3 | 71* | 23 | 9 | 35* | 0
COc1cccc(CN(C)C(=O)CNC(=O)c2ccc(-c3ccccc3)cc2)c1OC | 53* | 15 | 16 | -15 | -16 | 116* | -1
COc1ccccc1NC(=O)Cc1nc(CCl)cs1 | 14* | 2 | 19 | -5 | -7 | 12 | 0
CCn1c(=O)c(C(=O)NNC(=O)c2ccc(Cl)cc2Cl)c(O)c2ccccc21 | -1 | -5 | 13 | -6 | -15 | x | x
O=[N+]([O-])c1ccc(Oc2cnc3ccccc3n2)cc1 | -3 | 3 | 19 | -6 | -25 | x | x
CC1CN(S(=O)(=O)c2cccc(C(=O)NCc3ccccn3)c2)CC(C)O1 (configuration not stated) | -6 | x | 4 | -8 | -13 | x | x
COc1ccc(-c2cc(C(F)(F)F)nc(S(C)(=O)=O)n2)cc1 | 32* | 19 | 15 | -4 | -10 | 13* | 1
O=C(C(=O)N1CCN(C(=O)c2cc(C(F)(F)F)cc(C(F)(F)F)c2)CC1)c1cccc(C(F)(F)F)c1 | 2 | x | x | x | x | x | x
SMILES | GalR3 antag | GPR7 antag | OX1R antag-1 | CHO parental Ca | OX1R antag-2 | GalR3 antag conf | HEK-CNG parental
CCCN(CCC)Cc1cc(=O)oc2cc(C)c(Cl)cc12 | -5 | x | x | x | x | x | x
Cc1nc(S(=O)(=O)Cc2ccccc2Cl)nc2c1CCC2 | 27* | -12 | 25 | -11 | -25 | 3 | 0
CCC(CC)C(=O)Nc1ccc([N+](=O)[O-])cn1 | 16* | -2 | 19 | -6 | -16 | 24* | 1
COc1cc(/C=C2\SC(=Nc3c(C)n(C)n(-c4ccccc4)c3=O)NC2=O)ccc1O | 31* | -3 | x | x | x | 34* | 0
Cc1cc(Br)ccc1OCC(=O)NNC(=O)c1ccc(NC(=O)C2CC2)cc1 | 50* | 2 | 48 | -9 | -3 | 36* | 0
CCOC(=O)C(=CNc1ccc(S(N)(=O)=O)cc1)C(=O)OCC | 13* | -13 | 2 | -4 | -19 | 29* | 1
CC(C)NC(=O)N1CCCN(c2nc3ccc(Cl)cc3s2)CC1 | 20* | -9 | -1 | -5 | -21 | 7 | 0
CCOc1ccc(S(=O)(=O)N2CCN(C(=O)CCC(=O)N3CCOCC3)CC2)cc1 | -2 | x | 15 | -19 | -5 | x | x
COc1ccc(C(=O)Nc2nc3c(s2)Cc2cc(OC)ccc2-3)cc1 | -3 | -2 | 15 | -4 | -20 | x | x
CC(C)[C@H](NC(=O)N1c2ccccc2NC(=O)[C@@H]1C(C)C)C(=O)N[C@H](Cc1ccccc1)C(=O)O | 8 | -4 | 13 | -10 | -5 | x | x
COc1cc([N+](=O)[O-])cc(/C=N/NC(=O)c2cncc(Br)c2)c1O | 25* | -8 | 27 | -2 | -12 | 38* | 0
Cc1[nH]c(=O)[nH]c(=O)c1/C=N/NC(=O)[C@H](C)NC(=O)OC(C)(C)C | x | -9 | 20 | -9 | -2 | 1 | 0
Cc1ccc(NC(=O)CN(C)C(=O)c2ccc(S(=O)(=O)N(C)c3ccccc3)cc2)cc1 | -4 | -3 | -5 | -8 | -20 | x | x
COc1cccc(OC)c1C(=O)Nc1ccc2c(c1)N(S(=O)(=O)c1cccs1)CCC2 | -4 | -3 | 29 | -15 | 10 | x | x
CCNC(=O)C1(C)CCN(C(=O)c2ccc(N(C)C)cc2)C1 (configuration not stated) | -4 | x | x | x | x | x | x
O=C(O)COc1ccc(/C=C/c2ccc3cccc([N+](=O)[O-])c3n2)cc1 | 16* | -7 | 20 | -6 | -17 | 21* | 0
O=C(c1ccc(Cl)c(S(=O)(=O)N2CCc3ccccc32)c1)N1CCN(c2ccccc2O)CC1 | -4 | x | 11 | -7 | -2 | x | x
CC1CC(C)CN(C(=O)CSCC(=O)O)C1 (configuration not stated) | 13* | -19 | 0 | -2 | -10 | -2 | 0
